Laboratory results reported in ChEMBL document CHEMBL1150857, “Dendocarbins A--N, new drimane sesquiterpenes from the nudibranch Dendrodoris carbunculosa” (J Nat Prod, 2001).
≈ marks a conversion by molar mass, not a printed value.

What was measured:
Type in all cases: functional, cell-based
[1] = tested on: P388; assay: Cytotoxicity against vincristine-resistant mouse P388 cells in absence of 0.004 ug/mL vincristine
Summary of the method: (§1)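 Murine leukemia P388 lines were tested: the drug-sensitive strain (P388/S), the adriamycin-resistant line (P388/ADR) and the vincristine-resistant line (P388/VCR). Cytotoxicity was expressed as IC50.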

[2] = tested on: P388; assay: Cytotoxicity against drug-sensitive mouse P388 cells; summary of the method: as §1
[3] = tested on: P388; assay: Cytotoxicity against adriamycin-resistant mouse P388 cells in absence of 0.1 ug/mL adriamycin; summary of the method: as §1
[4] = tested on: P388; assay: Cytotoxicity against vincristine-resistant mouse P388 cells in presence of 0.004 ug/mL vincristine
[5] = tested on: P388; assay: Cytotoxicity against adriamycin-resistant mouse P388 cells in presence of 0.1 ug/mL adriamycin

| Structure (SMILES) | IC50 [1] | IC50 [2] | IC50 [3] | IC50 [4] | IC50 [5] |
| --- | --- | --- | --- | --- | --- |
| CC1(C)CCC[C@]2(C)[C@H]3C(=O)OC(=O)C3=CC[C@@H]12 [DENDOCARBIN H] | 10.1 µg/mL (≈ 40.7 µM) | 10.8 µg/mL (≈ 43.5 µM) | 10.1 µg/mL | 8 µg/mL | 10.5 µg/mL |
| CC1(C)CCC[C@]2(C)[C@H]3C(=O)OC(=O)C3=C[C@H](O)[C@@H]12 [DENDOCARBIN G] | > 25 µg/mL | > 25 µg/mL | > 25 µg/mL | > 25 µg/mL | > 25 µg/mL |
| C[C@@]1(CO)CCC[C@]2(C)[C@H]3C(=O)OC(=O)C3=CC[C@@H]12 [DENDOCARBIN F] | > 25 µg/mL | > 25 µg/mL | > 25 µg/mL | > 25 µg/mL | 22 µg/mL |
| CC1(C)C[C@H](O)C[C@]2(C)[C@H]3C(=O)OCC3=CC[C@@H]12 [DENDOCARBIN B] | 10.2 µg/mL (≈ 40.7 µM) | 11.5 µg/mL (≈ 45.9 µM) | 7 µg/mL | 9 µg/mL | 10.5 µg/mL |
| CCO[C@@H]1OC(=O)C2=C1[C@@]1(C)CCCC(C)(C)[C@@H]1C[C@H]2O [DENDOCARBIN K] | 10.5 µg/mL (≈ 35.7 µM) | 10.5 µg/mL (≈ 35.7 µM) | 9 µg/mL | 9 µg/mL | 10.5 µg/mL |
| CC(=O)O[C@@H]1OC(=O)C2=CC[C@H]3C(C)(C)CCC[C@]3(C)[C@H]21 | 10.2 µg/mL (≈ 34.9 µM) | 10.2 µg/mL (≈ 34.9 µM) | 8 µg/mL | 9 µg/mL | 10.1 µg/mL |
| CC1(C)CCC[C@]2(C)[C@@H]3C(=CC[C@@H]12)CO[C@H]3O [ISODRIMENINOL] | 22 µg/mL (≈ 93.1 µM) | 13 µg/mL (≈ 55 µM) | 18 µg/mL | > 25 µg/mL | 18 µg/mL |
| CC1(C)CCC[C@]2(C)C3=C(C(=O)OC3O)[C@H](O)C[C@@H]12 (mixture of isomers) [DENDOCARBIN L/DENDOCARBIN M] | > 25 µg/mL | > 25 µg/mL | > 25 µg/mL | > 25 µg/mL | > 25 µg/mL |
| CC1(C)CCC[C@]2(C)[C@H]3[C@H](O)OC(=O)[C@@]3(O)CC[C@@H]12 [DENDOCARBIN D] | 16 µg/mL (≈ 59.6 µM) | 15 µg/mL (≈ 55.9 µM) | 16 µg/mL | 14 µg/mL | 16 µg/mL |
| CC1(C)[C@@H](O)CC[C@]2(C)[C@H]3C(=O)OC(=O)C3=CC[C@@H]12 [DENDOCARBIN E] | 22.5 µg/mL (≈ 85.1 µM) | > 25 µg/mL | 19 µg/mL | > 25 µg/mL | > 25 µg/mL |
| CC1(C)CCC[C@]2(C)[C@@H]3C(=C[C@H](O)[C@@H]12)CO[C@H]3O [DENDOCARBIN C] | > 25 µg/mL | > 25 µg/mL | > 25 µg/mL | > 25 µg/mL | > 25 µg/mL |
| CCOC1OC(=O)C2=C1[C@@H](O)C[C@H]1C(C)(C)CCC[C@]21C (stereo not given in full) [DENDOCARBIN I] | 10.2 µg/mL (≈ 34.6 µM) | 10 µg/mL (≈ 34 µM) | 8 µg/mL | 10.2 µg/mL | 10 µg/mL |
| CC1(C)CCC[C@]2(C)[C@@H]3C(=CC[C@@H]12)C(=O)O[C@H]3O [DENDOCARBIN A] | > 25 µg/mL | > 25 µg/mL | > 25 µg/mL | > 25 µg/mL | > 25 µg/mL |
| CC1(C)CCC[C@]2(C)[C@H]3[C@H](O)OC[C@]34O[C@@H]4[C@H](O)[C@@H]12 [DENDOCARBIN N] | > 25 µg/mL | > 25 µg/mL | > 25 µg/mL | > 25 µg/mL | > 25 µg/mL |
| CC1(C)CCC[C@]2(C)C3=C(CC[C@@H]12)C(=O)O[C@@H]3O | 2.5 µg/mL (≈ 9.99 µM) | 3.2 µg/mL (≈ 12.8 µM) | 2.5 µg/mL | 2.5 µg/mL | 2.5 µg/mL |
| CCO[C@H]1OC(=O)C2=C1[C@@]1(C)CCCC(C)(C)[C@@H]1C[C@H]2O [DENDOCARBIN J] | 4 µg/mL (≈ 13.6 µM) | 17 µg/mL (≈ 57.7 µM) | 11 µg/mL | 4 µg/mL | 8 µg/mL |
